Results as given in PubChem BioAssay.
The source made the active and inactive calls.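 How the source made its calls, unless noted: active means NADPH fluorescence slope more negative than the mean of all samples by about 3 SD, 99.7% confidence; inactive means the rest.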

Assays:
[1] = inhibitors of TNFa-induced NFkB p65 translocation, primary screen, imaging, HUVEC, MLSMR starter and 10KST1 sets (AID 438;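 active means inhibition above 20% together with a positive visual image hit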;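 further: compound added about 3h40 before a 20 min TNFalpha stimulation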;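 on inhibition: signal is the nuclear over cytoplasmic p65 intensity ratio per well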); details: HUVEC TNFa-induced p65 nuclear translocation; cell count: measured here: nuclei count (cytotoxicity indicator), at 2.08 µM; inhibition: at 2 µM, stronger effect = higher value, 0% TNFa-plus-vehicle, 100% no-TNFa wells
[2] = inhibitors of E-selectin induction by TNFa, primary screen, imaging, HUVEC, immunofluorescence, MLSMR starter and 10KST1 sets (AID 487;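 active means visually confirmed hit in the image check and inhibition above 20%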;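 on inhibition: signal is fraction of cell area covered by stained E-selectin grains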;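 on nuclei count: 100% = median nuclei count of all wells on the same plate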); details: HUVEC TNFalpha-induced E-selectin immunofluorescence imaging, at 2 µM; inhibition: stronger effect = higher value; nuclei count: measured here: cell number, toxicity
[3] = DUSP6 inhibitors restoring Erk phosphorylation by chemical complementation, primary imaging in DUSP6-transfected HeLa (AID 609;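 active means compounds giving at least 50% inhibition in the cell-based MKP-3 phosphatase rescue imaging test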;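 on inhibition: phospho-Erk level distribution per well compared with pooled transfected vehicle control wells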); details: HeLa MKP-3 transfected, phospho-Erk imaging KS statistic, at 10 µM, cells stimulated with TPA for 15 min
[4] = molecular target: Dual specificity protein phosphatase 6 (Homo sapiens) (UniProt Q16828); test: as above; details: HeLa MKP-3 transfected, phospho-Erk imaging KS statistic; at 10 µM; stronger effect = higher value; cells stimulated with TPA for 15 min
Sequence of Dual specificity protein phosphatase 6 (Homo sapiens) (Q16828 whole entry, looked up): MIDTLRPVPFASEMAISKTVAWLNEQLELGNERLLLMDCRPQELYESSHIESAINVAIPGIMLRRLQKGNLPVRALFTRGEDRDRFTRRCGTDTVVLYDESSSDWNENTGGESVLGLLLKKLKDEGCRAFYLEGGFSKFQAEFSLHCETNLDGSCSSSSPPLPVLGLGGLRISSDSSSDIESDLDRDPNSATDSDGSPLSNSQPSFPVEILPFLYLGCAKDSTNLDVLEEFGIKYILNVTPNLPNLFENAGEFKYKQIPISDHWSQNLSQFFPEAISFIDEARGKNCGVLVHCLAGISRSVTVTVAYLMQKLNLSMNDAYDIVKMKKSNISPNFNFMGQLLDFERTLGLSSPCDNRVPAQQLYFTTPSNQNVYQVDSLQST

[5] = molecular target: Voltage-gated potassium channel subunit beta-2 (Rattus norvegicus) (UniProt P62483); test: KvBeta enzyme negative modulators, primary screen, biochemical, NADPH fluorescence (AID 622;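 active means fluorescence slope higher than the sample average by over 3 SD, cut at about -0.22 in these data, passing the limit was not always enough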;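 further: slope of raw intensity against log time taken from 70 to 1610 s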); details: recombinant KvBeta, 4-cyanobenzaldehyde reduction, at 10 µM, stronger effect = higher value
Sequence of Voltage-gated potassium channel subunit beta-2 (Rattus norvegicus) (P62483 whole entry, looked up): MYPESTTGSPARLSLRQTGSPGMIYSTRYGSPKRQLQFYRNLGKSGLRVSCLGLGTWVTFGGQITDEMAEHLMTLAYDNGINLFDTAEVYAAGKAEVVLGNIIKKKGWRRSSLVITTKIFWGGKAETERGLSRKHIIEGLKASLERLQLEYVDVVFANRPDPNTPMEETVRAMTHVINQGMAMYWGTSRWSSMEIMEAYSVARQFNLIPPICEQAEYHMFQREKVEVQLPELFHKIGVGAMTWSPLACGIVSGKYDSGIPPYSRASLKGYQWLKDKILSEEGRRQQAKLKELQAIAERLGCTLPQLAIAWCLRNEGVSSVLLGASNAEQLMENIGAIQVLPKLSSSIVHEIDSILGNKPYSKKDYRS

[6] = molecular target: Voltage-gated potassium channel subunit beta-2 (Rattus norvegicus) (UniProt P62483); test: KvBeta positive modulators, primary screen, biochemical, NADPH fluorescence (AID 623); details: Recombinant KvBeta, NADPH fluorescence decrease slope, 10 min; at 10 µM; stronger effect = lower value;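 further: fluorescence intensity change per second fitted from 20 to 320 s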
[7] = molecular target: Alpha-2C adrenergic receptor (Homo sapiens) (UniProt P18825); test: modulators of alpha2C/GIRK thallium flux, primary screen, cell-based, HEK293 alpha2C/GIRK1/2 (AID 624;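 active means fluorescence slope after compound addition differing from the mean of all screened samples at 99.7% confidence, in either direction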;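 further: slope of fluorescence ratio to pre-addition baseline per second over 15 to 24 s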); details: thallium flux BTC fluorescence, at 10 µM, actives lie on both sides
Sequence of Alpha-2C adrenergic receptor (Homo sapiens) (P18825 whole entry, looked up): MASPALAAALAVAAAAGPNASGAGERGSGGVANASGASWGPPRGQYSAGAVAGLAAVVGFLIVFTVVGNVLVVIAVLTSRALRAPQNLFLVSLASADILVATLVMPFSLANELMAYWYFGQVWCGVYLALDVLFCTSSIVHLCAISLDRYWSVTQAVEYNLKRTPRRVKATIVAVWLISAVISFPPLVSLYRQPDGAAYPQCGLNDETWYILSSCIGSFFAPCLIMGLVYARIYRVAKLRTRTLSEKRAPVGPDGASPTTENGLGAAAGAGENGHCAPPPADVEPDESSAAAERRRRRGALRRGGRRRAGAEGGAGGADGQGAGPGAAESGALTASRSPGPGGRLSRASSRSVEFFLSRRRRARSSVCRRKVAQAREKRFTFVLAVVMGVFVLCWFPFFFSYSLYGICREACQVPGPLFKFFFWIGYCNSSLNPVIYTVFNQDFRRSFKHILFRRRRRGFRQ

[8] = inhibitors of larval lipid processing in zebrafish, primary screen, whole organism, PED6 fluorescence, gall bladder and intestine (AID 686;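 active means a full or partial loss of lipid-probe fluorescence in the fish gall bladder, intestine or both, judged by eye; inactive means no fluorescence loss, or compound toxic to the fish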;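 further: larvae 5 to 7 days old with five fish per well; signal comes from phospholipase A2 cleavage of quenched PED6 carried via bile; overnight exposure to compound and PED6 before scoring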); details: Zebrafish larvae PED6 lipid processing, fluorescence scoring; screened at 20 µM (by protocol)
Method in brief: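 Test system – live zebrafish larvae aged 5-7 days, whole organism · Buffer or medium – E3 fish medium · Reagent – quenched phospholipase substrate PED6, 100 nM final, ingested by larvae · Doses – 20 µM single dose · Incubation – overnight compound and PED6 incubation · Technique – visual fluorescence microscopy scoring of gall bladder, gut · Read-out basis – visual per-well fluorescence inhibition score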

[9] = inhibitors of Chlamydomonas gravitaxis, primary screen, whole organism, Chlamydomonas reinhardtii, WT vs cilia-less mutant, absorbance, 96-well (AID 463189;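 active means inhibition at or above 50% relative to wild type and mutant plate controls; inactive means inhibition below 50%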;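 further: 0% = wild type cc124 cells in DMSO and 100% = ciliumless bld1 mutant cells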); details: OD600 absorbance, 2 days, at 10 µM, stronger effect = higher value
[10] = measured here: cell density z-score
[11] = measured here: nuclear c-Myc green intensity z-score
[12] = measured here: nuclear pErk red intensity z-score, stronger effect = higher value

SMILES | cell count [1] | inhibition [1] | inhibition [2] | nuclei count [2] [%] | z-score [3, 10] | z-score [3, 11] | z-score [3, 12] | inhibition [4] | fluorescence slope [5] | NADPH fluorescence slope [6] | slope [7] | outcome [8] | inhibition [9]
Cc1cc2c(c(=O)n1Cc1cccnc1)C(c1ccccc1)C(C#N)=C(N)O2 (stereo unspecified) | 550 | -28.8% (inactive) | -50% (inactive) | 160 | -0.164 | -2.06 | -1.42 | -6.06% (inactive) | -0.537 (inactive) | -2.7e-05 (inactive) | 0.00757 (inactive) | inactive | 22.9% (inactive)
CC(C(=O)N1CCOCC1)N1C(=O)c2ccccc2C1=O (stereo unspecified) | 306 | -3% (inactive) | -45.1% (inactive) | 96 | 1.24 | -0.122 | -1.67 | -8.76% (inactive) | -0.419 (inactive) | 2.4e-06 (inactive) | 0.0049 (inactive) | inactive | 15.3% (inactive)
Cc1ccc(C(=O)C2=C(O)C(=O)N(c3ncccn3)C2c2ccc(Cl)cc2)o1 (stereo unspecified) | 371 | -10.1% (inactive) | 14.5% (inactive) | 94.4 | -1.13 | -0.679 | 0.195 | 7.83% (inactive) | -0.331 (inactive) | -1.3e-05 (inactive) | 0.00456 (inactive) | inactive | 5.76% (inactive)
Cc1cc(-c2cc(-c3ccc(Cl)cc3)nc(N)c2C#N)co1 | 560 | -6.2% (inactive) | 62.4% (inactive) | 173 | 0.0299 | -0.21 | -0.449 | 7.01% (inactive) | -0.294 (inactive) | 4.6e-06 (inactive) | 0.00537 (inactive) | inactive | 5.58% (inactive)
COc1ccc(-c2cc(-c3ccccc3)n3ncnc3n2)cc1 | 451 | 3.2% (inactive) | -35.1% (inactive) | 162 | 1.29 | 1.44 | -0.816 | -1.12% (inactive) | -0.00896 (inactive) | -5.1e-07 (inactive) | 0.00473 (inactive) | inactive | -19.8% (inactive)
COc1ccc(OC)c(NC(=O)CSC2=C(C#N)C(c3ccco3)C3=C(CCCC3=O)N2)c1 (stereo unspecified) | 356 | -6.8% (inactive) | -37.1% (inactive) | 141 | -0.66 | -0.0626 | 0.62 | -6.59% (inactive) | -0.404 (inactive) | -0.000112 (inactive) | 0.00599 (inactive) | inactive | 20.2% (inactive)
CCCOc1ccc(-c2nnc(N)s2)cc1 | 608 | -13.2% (inactive) | -31.6% (inactive) | 164 | 0.463 | 0.84 | -0.902 | -4.27% (inactive) | -0.403 (inactive) | -6.2e-05 (inactive) | 0.00732 (inactive) | inactive | -0.862% (inactive)
CCOc1nc(SC(C(C)=O)C(=O)Nc2ccccc2)nc(N(C)C)n1 (stereo unspecified) | 302 | -20.6% (inactive) | 10.9% (inactive) | 91.5 | 0.486 | -0.655 | -1.33 | 10.5% (inactive) | -0.456 (inactive) | -9.6e-06 (inactive) | 0.00845 (inactive) | inactive | -7.41% (inactive)
COc1ccc(C2C(C#N)=C(N)Oc3n[nH]c(C)c32)cc1CSc1ccccn1 (stereo unspecified) | 648 | -1.9% (inactive) | 9.1% (inactive) | 168 | -0.678 | 1.17 | -0.733 | -5.62% (inactive) | -0.412 (inactive) | -3.1e-05 (inactive) | 0.00563 (inactive) | inactive | -9.39% (inactive)
CC(=O)c1c(C(C)=O)c(C)n(NC(=O)c2ccncc2)c1C | 557 | 1.2% (inactive) | -2.4% (inactive) | 133 | 1.16 | -1.48 | 0.477 | 5.26% (inactive) | -0.305 (inactive) | 7.7e-06 (inactive) | 0.00487 (inactive) | inactive | 8.61% (inactive)
c1ccc(-c2nn3c(C4CCCCC4)nnc3s2)cc1 | 527 | -1.4% (inactive) | -81.3% (inactive) | 142 | -0.66 | 0.347 | 1.15 | -18.6% (inactive) | -0.435 (inactive) | -8.4e-05 (inactive) | 0.00411 (inactive) | inactive | 6.49% (inactive)
Cn1c2c(c(=O)n(C)c1=O)C(NC(=O)c1cccs1)(C(F)(F)F)C(=O)N2 (stereo unspecified) | 497 | 3.5% (inactive) | -80.8% (inactive) | 147 | 1.78 | -0.706 | -0.81 | 8.76% (inactive) | -0.537 (inactive) | -9.1e-06 (inactive) | 0.00621 (inactive) | inactive | 24.7% (inactive)
O=C(O)CCCC(=O)Nc1ccn(-c2ccccc2)n1 | 639 | 3.1% (inactive) | -63.9% (inactive) | 142 | 2.2 | -2.05 | 0.525 | 20.3% (inactive) | -0.486 (inactive) | -2.7e-05 (inactive) | 0.00622 (inactive) | inactive | 11.2% (inactive)
CN1C(=S)SC(N(O)C(=O)Nc2ccccc2)C1(C)C (stereo unspecified) | 486 | 8.3% (inactive) | -95.4% (inactive) | 168 | 0.407 | -0.73 | 0.0884 | 7.73% (inactive) | -0.52 (inactive) | -0.000109 (inactive) | 0.00576 (inactive) | inactive | -9.05% (inactive)
Cc1nc2c(=O)n(C)c(=O)[nH]c2n1Cc1ccccc1 | 465 | 3.5% (inactive) | -59.5% (inactive) | 153 | 0.739 | 0.0972 | 1.29 | -4.7% (inactive) | -0.394 (inactive) | -4.2e-05 (inactive) | 0.00601 (inactive) | inactive | -5.62% (inactive)
CC(C)OC(=O)C(C#N)c1nc2ccccc2nc1N1CCN(Cc2ccc3c(c2)OCO3)CC1 (stereo unspecified) | 351 | -4.7% (inactive) | -35.2% (inactive) | 129 | -0.0424 | 0.237 | -0.926 | 3.5% (inactive) | -0.459 (inactive) | -0.000113 (inactive) | 0.00323 (inactive) | inactive | 17% (inactive)
CCOCCSc1nc2c(c(=O)[nH]c(=O)n2C)n1CCCc1ccccc1 | 487 | -2.4% (inactive) | -80.2% (inactive) | 133 | 0.294 | -0.866 | -0.255 | -3.5% (inactive) | -0.515 (inactive) | -6.3e-05 (inactive) | 0.00557 (inactive) | inactive | -2.75% (inactive)
COc1ccc(-c2oc3ncn4nc(COc5ccccc5)nc4c3c2-c2ccc(OC)cc2)cc1 | 621 | -7.9% (inactive) | -75% (inactive) | 194 | -0.444 | -0.952 | -0.924 | -15% (inactive) | -0.327 (inactive) | -1.2e-05 (inactive) | 0.0133 (inactive) | inactive | -3.79% (inactive)
CCOC(=O)CC1=C(C(=O)OCC)C(c2ccc(OC)c(OC)c2)C(C#N)=C(N)O1 (stereo unspecified) | 471 | -4.3% (inactive) | -157% (inactive) | 163 | -0.376 | -0.993 | -1.45 | 4.25% (inactive) | -0.359 (inactive) | 6.8e-06 (inactive) | 0.00447 (inactive) | inactive | 24.9% (inactive)
CSC(=Nc1ccccc1)C1=C(O)COC1=O | 315 | -17.4% (inactive) | -75.7% (inactive) | 139 | 1.64 | -0.593 | -1.01 | 5.26% (inactive) | -0.419 (inactive) | -8.2e-05 (inactive) | 0.00729 (inactive) | inactive | -2.91% (inactive)
CCOC(=O)c1c(C(C#N)C#N)cc(C)nc1C | 521 | -5.3% (inactive) | -83.6% (inactive) | 129 | 0.584 | -0.43 | 0.768 | -2.07% (inactive) | -0.509 (inactive) | -8e-05 (inactive) | 0.00491 (inactive) | inactive | 9.41% (inactive)
COC(=O)CN(c1nc(C)c(Br)c(OC)n1)S(=O)(=O)c1ccc(C)cc1 | 598 | 6.5% (inactive) | -10.9% (inactive) | 142 | 0.877 | 0.344 | 0.387 | 9.82% (inactive) | -0.379 (inactive) | -2.1e-05 (inactive) | 0.0055 (inactive) | inactive | -5.5% (inactive)
COc1cc(C2C(C#N)=C(N)Oc3cc(C)n(CCN4CCOCC4)c(=O)c32)cc(OC)c1OC (stereo unspecified) | 388 | 4% (inactive) | -116% (inactive) | 142 | -0.238 | -0.479 | -0.461 | -4.7% (inactive) | -0.468 (inactive) | -4.4e-05 (inactive) | 0.0078 (inactive) | inactive | -6.44% (inactive)
C=CCOc1nc2c(c(=O)n(C)c(=O)n2C)n1Cc1ccccc1Cl | 617 | 0.6% (inactive) | 39.7% (inactive) | 155 | -1.51 | -0.0292 | 0.274 | 16.8% (inactive) | -0.515 (inactive) | -0.000108 (inactive) | 0.0054 (inactive) | inactive | 1.08% (inactive)
CCOC(=O)c1[nH]c2cc3c(cc2c1NC(=O)CN1CCc2ccccc2C1)OCO3 | 523 | 0.1% (inactive) | -11.1% (inactive) | 104 | -0.283 | -0.223 | -0.654 | -1.75% (inactive) | -0.248 (inactive) | -1e-07 (inactive) | 0.00381 (inactive) | inactive | 25.5% (inactive)
CN(C)C=C1C(=O)c2ccccc2C1=O | 574 | -5.6% (inactive) | -153% (inactive) | 132 | -0.195 | -0.125 | -0.0657 | 11.9% (inactive) | -0.423 (inactive) | -4.2e-05 (inactive) | 0.00438 (inactive) | inactive | 60.8% (active)
CCOC(=O)CC(=O)CSc1nc2c(cc1C#N)CCCCC2 | 510 | -8.3% (inactive) | -29.1% (inactive) | 114 | -0.0989 | -0.82 | 0.239 | 6.51% (inactive) | -0.342 (inactive) | -3e-05 (inactive) | 0.00873 (inactive) | inactive | 12.7% (inactive)
